The full list was thinned out, with hits kept by preference.
CHOP inh: inhibitors of CHOP induction in ER stress response; inhibition, % at 10 µM; AID 2732; CHO-K1 CHOP-promoter luciferase, tunicamycin-induced, 15-18 h; 220,000 tested, 3.8% active;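 active = compounds that reduced the stress-induced luciferase reporter signal by more than about 70% of percent inhibition, limit read from the data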;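 note: 0% = tunicamycin plus vehicle and 100% = wells without tunicamycin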
B2AR ag: human beta-2 adrenergic receptor agonism by FAP | P07550 | Am2.2-beta2AR cells, FAP receptor internalization, flow cytometry | response, % (concentration not given with the values) | 340,000 tested, 0.43% active;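 active = response above a set limit, near 3 SD of response in nonfluorescent compounds, cut at about 42% in these data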
pCIP destab: p/CIP protein destabilization; F442A p/CIP-EGFP cells, EGFP fluorescence, 16 h; decrease of EGFP signal, % at 10 µM; 290,000 tested, 0.01% active; AID 1984;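 active = EGFP signal decrease of at least 30% at 10 µM or well 3 SD below plate mean, unless failing retest; inactive = the rest, including hits failing retest or dose response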
UPR CHOP act: activators of apoptotic arm of unfolded protein response (CHOP). CHO-CHOP luciferase reporter, UPR activation, luminescence; percent of tunicamycin response over DMSO baseline. activation, % at 10 µM. 330,000 tested, 0.34% active. AID 449763;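 active = at 10 µM dose, activation of 40% or more, normalized to positive control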;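 note: 100% = tunicamycin at 10 µg/mL and 0% = DMSO alone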
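Evaluation: % reporter activation, DMSO baseline versus tunicamycin full activation; System: CHO-CHOP luciferase reporter cell line; Input: 500 cells/well; Incubation: 6 h compound treatment, 37 °C; Measured by: Steady-Glo luciferase luminescence; Dosing: one dose, 10 µM in 0.5% DMSO; Buffer or medium: F12 medium, 10% FBS; Benchmarks: positive tunicamycin 10 µg/mL, negative DMSO alone.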
XBP1 UPR activ: adaptive UPR (XBP1) activation; AID 463104; CHO-XBP1 luciferase reporter, IRE1-XBP1 UPR activation, luminescence; percent of tunicamycin response, DMSO as zero; activation, % at 20 µM; 330,000 tested, 0.33% active;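 active = versus positive control, 20 µM dose yields 30% or more activation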;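 note: 100% = tunicamycin at 10 µg/mL and 0% = DMSO only wells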
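Test system: CHO-XBP1 luciferase reporter cells | Buffer or medium: Serum-containing F12 medium, 10% FBS | Schedule: 6 h compound exposure at 37 °C, 5% CO2 | Detection: Steady-Glo luciferase glow luminescence, 10 min after reagent addition | Read-out basis: Activation, % of tunicamycin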
Dynein cargo inh: dynein cargo transport inhibition; z-score, hits read low; 3617.4 mouse cells, GR-EGFP nuclear translocation imaging; test concentration mostly 20 µM; stimulated with dexamethasone, 1 µM; stronger effect = lower value; 220,000 tested, 0.47% active;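 active = plate z-score of nuclear minus cytoplasmic receptor signal below a set negative limit, without overly bright fluorescence or cell loss, cut at about -3.5 in these data, passing the limit was not always enough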;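 note: z-score of nuclear minus cytoplasmic ring GR-EGFP intensity difference per well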
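Buffer or medium: tet-free, stripped-serum medium; Also added: dexamethasone, 1.0 µM final; Technique: high-content fluorescence imaging after fixation; Times: 48 h induction, 1 h compound, 30 min dex at 37 °C; Read-out: per-cell GR-EGFP intensity, nucleus versus surrounding cytoplasmic ring, well-averaged.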
CHOP confirm: confirmation of CHOP induction inhibitors; shares compounds with CHOP inh; CHO-CHOP promoter luciferase reporter, tunicamycin-induced, luminescence; inhibition, % at 10 µM; 2,100 tested, 45% active; AID 504437;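 active = mean of three repeat readings of reporter signal inhibition above a set limit, cut at about 70% in these data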;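 note: 0% = tunicamycin plus vehicle and 100% = wells lacking tunicamycin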
An asterisk follows results filed as active.

Results for Cc1cc(C)n(Cc2ccc(NC(=O)c3nn(C)cc3[N+](=O)[O-])cc2)n1 ?
CHOP inh: 58; B2AR ag: 1; pCIP destab: -14; UPR CHOP act: -1; XBP1 UPR activ: -2; Dynein cargo inh: -1.3

What do the screens show for `Nc1nonc1-c1nc2ccccc2n1Cc1ccc(F)cc1Cl`?
CHOP inh: 100*; B2AR ag: -1; pCIP destab: -18; UPR CHOP act: 4; XBP1 UPR activ: 6; Dynein cargo inh: -1.2; CHOP confirm: -41

How did O=C(COC(=O)CCCNC(=O)c1ccc(Cl)cc1)NC1CC1 do in these assays?
CHOP inh: 11; B2AR ag: -3; pCIP destab: 7; UPR CHOP act: 1; XBP1 UPR activ: 1; Dynein cargo inh: -0.16

Results for CCOc1ccc(NC(=S)Nc2ccc(OCc3ccccc3)cc2)cc1 ?
CHOP inh: 4; B2AR ag: -1; pCIP destab: -7; UPR CHOP act: 3; XBP1 UPR activ: 1; Dynein cargo inh: -0.15

What do the screens show for `CCN1C=CC(=C2C(=O)c3ccccc3C2=O)C=C1`?
CHOP inh: 100*; B2AR ag: -5; pCIP destab: -17; UPR CHOP act: -11; XBP1 UPR activ: -9; Dynein cargo inh: -0.13; CHOP confirm: 115*

Results for COC(=O)c1c(N2C(=O)CC(Sc3ncccc3C(=O)O)C2=O)sc(C)c1C (stereo unspecified) ?
CHOP inh: -15; B2AR ag: 1; pCIP destab: -10; UPR CHOP act: -1; XBP1 UPR activ: -2; Dynein cargo inh: 0.14

How did C(=N\Nc1nc(Nc2ccccc2)nc(Nc2ccccc2)n1)/c1cccnc1 do in these assays?
CHOP inh: 97*; B2AR ag: 3; pCIP destab: 8; UPR CHOP act: 6; XBP1 UPR activ: 19; Dynein cargo inh: 0.92; CHOP confirm: 41

Results for Cc1ccc2[nH]c3c(N4CCN(Cc5ccc6c(c5)OCO6)CC4)ncnc3c2c1 ?
CHOP inh: 63; pCIP destab: -9; Dynein cargo inh: 1.1

What do the screens show for `Cc1ccc(C)c(NC(=S)NC(NC(=O)Cc2ccccc2)C(Cl)(Cl)Cl)c1` (stereo unspecified)?
CHOP inh: 103*; B2AR ag: 1; pCIP destab: 3; UPR CHOP act: 1; XBP1 UPR activ: -3; Dynein cargo inh: 0.51; CHOP confirm: 25

How did COCCNC(=O)C(c1ccc(C)o1)N(C(=O)C(=O)NC1CCCCC1)c1ccc(F)cc1 (stereo unspecified) do in these assays?
CHOP inh: -2; B2AR ag: 4; pCIP destab: -1; UPR CHOP act: 3; XBP1 UPR activ: 3; Dynein cargo inh: 0.9

Results for CCCCc1c(C)nn(-c2nnc3c4ccccc4n(C)c3n2)c1C ?
CHOP inh: 107*; B2AR ag: 4; pCIP destab: -1; UPR CHOP act: 7; XBP1 UPR activ: 3; Dynein cargo inh: -0.071; CHOP confirm: 38

Results for Cc1cc(C)cc(-n2c(N)c(C(=O)Nc3c(C)n(C)n(-c4ccccc4)c3=O)c3nc4ccccc4nc32)c1 ?
CHOP inh: 105*; B2AR ag: 11; pCIP destab: -1; UPR CHOP act: 10; XBP1 UPR activ: 1; Dynein cargo inh: -0.28; CHOP confirm: 39

Results for Cc1onc(-c2ccccc2)c1C(=O)c1ccccc1 ?
CHOP inh: -1; B2AR ag: 10; pCIP destab: -4; UPR CHOP act: -2; XBP1 UPR activ: -2; Dynein cargo inh: -0.34

What do the screens show for `Cc1ccc(-c2csc(NC(=O)CSc3nnc4c(n3)[nH]c3ccccc34)n2)cc1`?
CHOP inh: 101*; B2AR ag: -2; pCIP destab: -4; Dynein cargo inh: -0.56; CHOP confirm: 50

How did CCN(CC(=O)Nc1cc(OC)ccc1OC)Cc1nc2ccccc2c(=O)[nH]1 do in these assays?
CHOP inh: -12; B2AR ag: -7; pCIP destab: 3; UPR CHOP act: 3; XBP1 UPR activ: -2; Dynein cargo inh: 0.82
